ChEMBL document CHEMBL1221279, “Synthesis, biological evaluation, and structure-activity relationship study of novel cytotoxic aza-caffeic acid derivatives” (Bioorg Med Chem, 2010)

Experiments:
Format in all cases: functional, cell-based
HL-60 = assay: Cytotoxicity against human HL60 cells after 72 hrs by MTT assay; conditions: HL-60, 72 h
Outline: (§1)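 Cells grown in MEM with 10% fetal calf serum, penicillin and streptomycin at 37 °C, 5% CO2. Exponentially growing cells seeded in quadruplicate at 5 × 10³ per well and left 24 h before compounds (DMSO stocks) were added. After 72 h exposure, MTT added for 4 h at 37 °C, formazan dissolved in DMSO, read at 570 nm. IC50 read graphically from dose–response curves.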

[1] = Cytotoxicity against human Bel7404 cells after 72 hrs by MTT assay; conditions: BEL-7404, 72 h; outline: as §1
[2] = Cytotoxicity against human LS 174T cells after 72 hrs by MTT assay; conditions: LS174T; outline: as §1
CNE = assay: Cytotoxicity against human CNE cells after 72 hrs by MTT assay; outline: as §1
[3] = Cytotoxicity against human ECA109 cells after 72 hrs by MTT assay; conditions: ECa-109, 72 h; outline: as §1
K562 = assay: Cytotoxicity against human K562 cells after 72 hrs by MTT assay; conditions: K562, 72 h; outline: as §1
PC-3 = assay: Cytotoxicity against human PC3 cells after 72 hrs by MTT assay; conditions: PC-3, 72 h; outline: as §1
HeLa = assay: Cytotoxicity against human HeLa cells after 72 hrs by MTT assay; outline: as §1
BGC-823 = assay: Cytotoxicity against human BGC823 cells after 72 hrs by MTT assay; conditions: BGC-823, 72 h; outline: as §1
A549 = assay: Cytotoxicity against human A549 cells after 72 hrs by MTT assay; conditions: A549, 72 h; outline: as §1
KB = assay: Cytotoxicity against human KB cells after 72 hrs by MTT assay; outline: as §1
[4] = Cytotoxicity against human HO8910 cells after 72 hrs by MTT assay; conditions: HO-8910, 72 h; outline: as §1

Row | Structure (SMILES) | IC50 (HL-60) | IC50 [1] | IC50 [2] | IC50 (CNE) | IC50 [3] | IC50 (K562) | IC50 (PC-3) | IC50 (HeLa) | IC50 (BGC-823) | IC50 (A549) | IC50 (KB) | IC50 [4]
1 | O=C(COC(=O)/C=C/c1ccc(O)c(O)c1)NN1CCOCC1 | > 200 µM | > 200 µM | > 200 µM | > 200 µM | > 200 µM | 56.8 µM | > 200 µM | > 200 µM | – | – | – | –
2 | CCOc1ccc(COc2c(OC)cc(/C=C/C(=O)NCCN3CCOCC3)cc2OC)cc1 | > 200 µM | > 200 µM | > 200 µM | > 200 µM | > 200 µM | > 200 µM | > 200 µM | > 200 µM | > 200 µM | > 200 µM | > 200 µM | > 200 µM
3 | O=C(COC(=O)/C=C/c1ccc(O)c(O)c1)Nc1ccc(Cl)cc1 | 8.1 µM | > 200 µM | 108 µM | 89.6 µM | 175 µM | 99.4 µM | 160 µM | 195 µM | – | – | – | –
4 | O=C(/C=C/c1ccc(O)c(O)c1)NCCc1c[nH]c2ccccc12 | 124 µM | > 200 µM | 8.4 µM | > 200 µM | > 200 µM | > 200 µM | > 200 µM | 2.7 µM | > 200 µM | > 200 µM | 85.7 µM | > 200 µM
5 | COc1ccc(NC(=O)COC(=O)/C=C/c2ccc(OCc3ccccc3)c(O)c2)cc1 | > 200 µM | > 200 µM | > 200 µM | > 200 µM | > 200 µM | 56.1 µM | > 200 µM | > 200 µM | – | – | – | –
6 | O=C(/C=C/C(=O)N1CCN(Cc2ccc(Cl)c(Cl)c2)CC1)c1ccccc1 | 99.4 µM | 67.1 µM | 67.2 µM | > 200 µM | 103 µM | > 200 µM | > 200 µM | 84.8 µM | 78.8 µM | 139 µM | 103 µM | > 200 µM
7 | COc1ccc(/C=C/C(=O)OCC(=O)Nc2ccccc2)cc1OC | 46.4 µM | > 200 µM | > 200 µM | > 200 µM | > 200 µM | > 200 µM | > 200 µM | 193 µM | – | – | – | –
8 | O=C(/C=C/c1ccc(O)c(O)c1)N1CCN(Cc2ccc(Cl)c(Cl)c2)CC1 | 165 µM | > 200 µM | 50.4 µM | > 200 µM | > 200 µM | > 200 µM | > 200 µM | > 200 µM | > 200 µM | > 200 µM | > 200 µM | > 200 µM
9 | O=C(/C=C/c1ccc(O)c(O)c1)NCCN1CCOCC1 | > 200 µM | > 200 µM | > 200 µM | > 200 µM | > 200 µM | > 200 µM | > 200 µM | > 200 µM | > 200 µM | > 200 µM | > 200 µM | > 200 µM
10 | COCOc1cc(/C=C/C(=O)OCC(=O)NN2CCOCC2)ccc1OCc1ccccc1 | 50.4 µM | > 200 µM | > 200 µM | > 200 µM | 143 µM | 32.4 µM | > 200 µM | > 200 µM | – | – | – | –
11 | O=C(/C=C/c1ccccc1)N1CCN(Cc2ccc(Cl)c(Cl)c2)CC1 | 82.6 µM | 44.8 µM | 34.1 µM | > 200 µM | 17 µM | 14.1 µM | 12.8 µM | 73.9 µM | 31.2 µM | 173 µM | 20.7 µM | 45.4 µM
12 | O=C(/C=C/c1ccc(O)c(O)c1)OCCc1ccccc1 [CAFFEIC ACID PHENETHYL ESTER] | 9.8 µM | 14.5 µM | 9.9 µM | 54 µM | 42.6 µM | 46 µM | 91 µM | 8.8 µM | 19.3 µM | 26.8 µM | 45.2 µM | 25.5 µM
13 | O=C(COC(=O)/C=C/c1ccc(O)c(O)c1)Nc1ccccc1 | 30.3 µM | > 200 µM | 117 µM | > 200 µM | > 200 µM | > 200 µM | > 200 µM | > 200 µM | – | – | – | –
14 | COCOc1cc(/C=C/C(=O)OCC(=O)Nc2ccc(Cl)cc2)ccc1OCc1ccccc1 | > 200 µM | > 200 µM | > 200 µM | > 200 µM | > 200 µM | > 200 µM | > 200 µM | > 200 µM | – | – | – | –
15 | Cc1ccc(NC(=O)COC(=O)/C=C/c2ccc(O)c(O)c2)cc1 | 92.6 µM | > 200 µM | 145 µM | > 200 µM | > 200 µM | > 200 µM | > 200 µM | > 200 µM | – | – | – | –
16 | CCCCCNC(=O)COC(=O)/C=C/c1ccc(O)c(O)c1 | 97.4 µM | > 200 µM | 69.4 µM | 170 µM | 131 µM | 121 µM | 155 µM | 187 µM | – | – | – | –
17 | COCOc1cc(/C=C/C(=O)OCC(=O)Nc2nccs2)ccc1OCc1ccccc1 | > 200 µM | 130 µM | > 200 µM | > 200 µM | > 200 µM | > 200 µM | > 200 µM | > 200 µM | – | – | – | –
18 | COc1ccc(NC(=O)COC(=O)/C=C/c2ccc(O)c(O)c2)cc1 | 72.1 µM | > 200 µM | 124 µM | > 200 µM | 190 µM | 79.1 µM | 172 µM | > 200 µM | – | – | – | –
19 | COc1ccc(/C=C/C(=O)NCCN2CCOCC2)cc1OC | > 200 µM | > 200 µM | > 200 µM | > 200 µM | > 200 µM | > 200 µM | > 200 µM | > 200 µM | > 200 µM | > 200 µM | > 200 µM | > 200 µM
20 | CCOc1ccc(COc2c(OC)cc(/C=C/C(=O)OCC(=O)Nc3ccc(Cl)cc3)cc2OC)cc1 | > 200 µM | > 200 µM | > 200 µM | > 200 µM | > 200 µM | > 200 µM | > 200 µM | > 200 µM | – | – | – | –
21 | COc1ccc(/C=C/C(=O)NCCc2c[nH]c3ccccc23)cc1OC | > 200 µM | > 200 µM | > 200 µM | > 200 µM | > 200 µM | > 200 µM | > 200 µM | > 200 µM | > 200 µM | > 200 µM | > 200 µM | > 200 µM
22 | COCOc1ccc(/C=C/C(=O)NCCc2c[nH]c3ccccc23)cc1OCOC | > 200 µM | > 200 µM | 165 µM | > 200 µM | 154 µM | 195 µM | 157 µM | > 200 µM | 143 µM | > 200 µM | > 200 µM | > 200 µM
23 | COc1ccc(NC(=O)COC(=O)/C=C/c2cc(OC)c(OCc3ccc(Cl)c(Cl)c3)c(OC)c2)cc1 | > 200 µM | 97.8 µM | > 200 µM | > 200 µM | > 200 µM | > 200 µM | > 200 µM | > 200 µM | – | – | – | –
24 | COCOc1cc(/C=C/C(=O)OCC(=O)NCc2ccco2)ccc1OCc1ccccc1 | 82.2 µM | > 200 µM | > 200 µM | > 200 µM | > 200 µM | 0.3 µM | > 200 µM | > 200 µM | – | – | – | –
25 | COc1ccc(NC(=O)COC(=O)/C=C/c2cc(OC)c(OCc3ccccc3)c(OC)c2)cc1 | > 200 µM | > 200 µM | > 200 µM | > 200 µM | > 200 µM | > 200 µM | > 200 µM | > 200 µM | – | – | – | –
26 | COCOc1cc(/C=C/C(=O)OCC(=O)Nc2ccc(OC)cc2)ccc1OCc1ccccc1 | > 200 µM | 133 µM | > 200 µM | > 200 µM | > 200 µM | > 200 µM | > 200 µM | 155 µM | – | – | – | –
27 | COc1ccc(/C=C/C(=O)OCC(=O)NCc2ccco2)cc1OC | 92.5 µM | > 200 µM | > 200 µM | > 200 µM | > 200 µM | 0.8 µM | > 200 µM | > 200 µM | – | – | – | –
28 | COc1ccc(/C=C/C(=O)OCC(=O)Nc2ccc(Cl)cc2)cc1OC | 31.9 µM | 120 µM | > 200 µM | > 200 µM | 81.9 µM | 60.2 µM | > 200 µM | 45.4 µM | – | – | – | –
29 | CCOc1ccc(COc2c(OC)cc(/C=C/C(=O)OCC(=O)Nc3ccccc3)cc2OC)cc1 | > 200 µM | > 200 µM | > 200 µM | > 200 µM | > 200 µM | > 200 µM | > 200 µM | > 200 µM | – | – | – | –
30 | COc1cc(/C=C/C(=O)OCC(=O)Nc2ccc(Cl)cc2)cc(OC)c1OCc1ccc(Cl)c(Cl)c1 | 73.9 µM | > 200 µM | 72.4 µM | > 200 µM | > 200 µM | > 200 µM | > 200 µM | > 200 µM | – | – | – | –
